Experiments:
Assay type in all cases: functional
NCI-H226 [1] = assay: Growth inhibition of human NCI-H226 cells assessed as cell growth at 10^-4 M incubated for 48 hrs by sulforhodamine B assay; conditions: NCI-H226, 48 h, read-out: Activity
SK-MEL-5 = assay: Growth inhibition of human SK-MEL-5 cells assessed as cell growth at 10^-7 M incubated for 48 hrs by sulforhodamine B assay; conditions: SK-MEL-5, 48 h, read-out: Activity
[2] = Growth inhibition of human SF268 cells assessed as cell growth at 10^-4 M incubated for 48 hrs by sulforhodamine B assay; conditions: SF-268, 48 h, read-out: Activity
NCI-H322M = assay: Growth inhibition of human NCI-H322M cells assessed as cell growth at 10^-4 M incubated for 48 hrs by sulforhodamine B assay; conditions: read-out: Activity
ACHN [3] = assay: Growth inhibition of human ACHN cells incubated for 48 hrs by sulforhodamine B assay
In short: (§1)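 Five-dose assay: five concentrations from 10-fold or ½-log serial dilutions. Cells are plated at 5,000–40,000 per well according to doubling time, grown 24 h, then exposed 48 h at 37 °C, 5% CO₂. Fixed with cold 50% TCA (final addition) for 60 min at 4 °C and stained with 0.4% SRB in 1% acetic acid. Bound dye is solubilized in 10 mM Tris base and read at 515 nm. GI₅₀ is where [(Ti−Tz)/(C−Tz)]×100 = 50, with a time-zero plate as Tz.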

[4] = Growth inhibition of human OVCAR5 cells assessed as cell growth at 10^-5 M incubated for 48 hrs by sulforhodamine B assay; conditions: OVCAR-5, 48 h, read-out: Activity
[5] = Growth inhibition of human OVCAR8 cells assessed as cell growth at 10 uM incubated for 48 hrs by sulforhodamine B assay; conditions: OVCAR-8, 48 h, read-out: Activity
[6] = Growth inhibition of human PC3 cells assessed as cell growth at 10^-4 M incubated for 48 hrs by sulforhodamine B assay; conditions: PC-3, 48 h, read-out: Activity
[7] = Growth inhibition of human UACC62 cells assessed as cell growth at 10^-8 M incubated for 48 hrs by sulforhodamine B assay; conditions: UACC-62, 48 h, read-out: Activity
[8] = Growth inhibition of human SF295 cells assessed as cell growth at 10^-5 M incubated for 48 hrs by sulforhodamine B assay; conditions: SF-295, 48 h, read-out: Activity
[9] = Growth inhibition of human RPMI8226 cells assessed as cell growth at 10^-8 M incubated for 48 hrs by sulforhodamine B assay; conditions: RPMI-8226, 48 h, read-out: Activity
NCI-H226 [10] = assay: Growth inhibition of human NCI-H226 cells assessed as cell growth at 10^-8 M incubated for 48 hrs by sulforhodamine B assay; conditions: NCI-H226, 48 h, read-out: Activity
T47D [11] = assay: Growth inhibition of human T47D cells assessed as cell growth at 10^-7 M incubated for 48 hrs by sulforhodamine B assay; conditions: read-out: Activity
M14 = assay: Growth inhibition of human M14 cells incubated for 48 hrs by sulforhodamine B assay; conditions: M14, 48 h
In short: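 Cells were plated at 5,000–40,000 per well according to doubling time and preincubated 24 h at 37 °C in 5% CO2; time-zero plates were then TCA-fixed. Five concentrations (10-fold or ½-log dilutions, DMSO stock) were incubated 48 h. Cells were TCA-fixed, stained with 0.4% SRB and read at 515 nm. GI50 was taken where [(Ti−Tz)/(C−Tz)]×100 = 50.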

[12] = Growth inhibition of human HCT15 cells assessed as cell growth at 10^-7 M incubated for 48 hrs by sulforhodamine B assay; conditions: HCT-15, 48 h, read-out: Activity
In short: (§2)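 Cells seeded at 5,000–40,000/well according to doubling time and preincubated 24 h at 37 °C, 5% CO2. Time-zero plates were TCA-fixed. DMSO concentrate was diluted in medium with 50 µg/ml gentamicin to give five concentrations (10-fold or ½ log steps), then exposed 48 h. Cells were TCA-fixed, stained with 0.4% SRB and read at 515 nm. Percent growth was taken against time-zero and control; GI50, TGI and LC50 derived.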

[13] = Growth inhibition of human Caki1 cells assessed as cell growth at 10^-7 M incubated for 48 hrs by sulforhodamine B assay; conditions: CAKI-1, 48 h, read-out: Activity; in short: as §2
NCI-H226 [14] = assay: Growth inhibition of human NCI-H226 cells assessed as cell growth at 10^-5 M incubated for 48 hrs by sulforhodamine B assay; conditions: NCI-H226, 48 h, read-out: Activity
[15] = Growth inhibition of human UO31 cells assessed as cell growth at 10^-5 M incubated for 48 hrs by sulforhodamine B assay; conditions: UO-31, 48 h, read-out: Activity
ACHN [16] = assay: Growth inhibition of human ACHN cells assessed as cell growth at 10^-5 M incubated for 48 hrs by sulforhodamine B assay; conditions: read-out: Activity; in short: as §1
U-251 = assay: Growth inhibition of human U251 cells assessed as cell growth at 10^-7 M incubated for 48 hrs by sulforhodamine B assay; conditions: U-251, 48 h, read-out: Activity
T47D [17] = assay: Growth inhibition of human T47D cells assessed as cell growth at 10^-5 M incubated for 48 hrs by sulforhodamine B assay; conditions: read-out: Activity
HT-29 = assay: Growth inhibition of human HT-29 cells assessed as cell growth at 10^-7 M incubated for 48 hrs by sulforhodamine B assay; conditions: HT-29, 48 h, read-out: Activity
T47D [18] = assay: Growth inhibition of human T47D cells assessed as cell growth at 10^-4 M incubated for 48 hrs by sulforhodamine B assay; conditions: read-out: Activity
[19] = Growth inhibition of human SKOV3 cells assessed as cell growth at 10 uM incubated for 48 hrs by sulforhodamine B assay; conditions: SK-OV-3, 48 h, read-out: Activity
[20] = Growth inhibition of human OVCAR5 cells assessed as cell growth at 10 uM incubated for 48 hrs by sulforhodamine B assay; conditions: OVCAR-5, 48 h, read-out: Activity
SK-MEL-2 [21] = assay: Growth inhibition of human SK-MEL-2 cells assessed as cell growth at 10^-6 M incubated for 48 hrs by sulforhodamine B assay; conditions: SK-MEL-2, 48 h, read-out: Activity
Malme-3M = assay: Growth inhibition of human MALME-3M cells assessed as cell growth at 10^-6 M incubated for 48 hrs by sulforhodamine B assay; conditions: read-out: Activity
SK-MEL-2 [22] = assay: Growth inhibition of human SK-MEL-2 cells assessed as cell growth at 10^-4 M incubated for 48 hrs by sulforhodamine B assay; conditions: SK-MEL-2, 48 h, read-out: Activity
SR = assay: Growth inhibition of human SR cells assessed as cell growth at 10 uM incubated for 48 hrs by sulforhodamine B assay; conditions: read-out: Activity
ACHN [23] = assay: Growth inhibition of human ACHN cells assessed as cell growth at 10^-6 M incubated for 48 hrs by sulforhodamine B assay; conditions: read-out: Activity; in short: as §1
[24] = read-out: LC50 (the source's name)
[25] = read-out: pLC50 (the source's name) (converted)

SMILES | growth at 100 µM (NCI-H226 [1]) [%] | growth at 0.1 µM (SK-MEL-5) [%] | growth at 100 µM [2] [%] | growth at 100 µM (NCI-H322M) [%] | GI50 (ACHN [3]; read-out: GI50) [nM] | TGI (ACHN [3]; read-out: TGI) [nM] | GI50 (ACHN [3]; read-out: pGI50 (converted)) [nM] | TGI (ACHN [3]; read-out: pTGI (converted)) [nM] | growth at 10 µM [4] [%] | growth at 10 µM [5] [%] | growth at 100 µM [6] [%] | growth at 0.01 µM [7] [%] | growth at 10 µM [8] [%] | growth at 0.01 µM [9] [%] | growth at 0.01 µM (NCI-H226 [10]) [%] | growth at 0.1 µM (T47D [11]) [%] | GI50 (M14; read-out: GI50) [nM] | TGI (M14; read-out: TGI) [nM] | GI50 (M14; read-out: pGI50 (converted)) [nM] | TGI (M14; read-out: pTGI (converted)) [nM] | other results
c1ccc(-c2nc(Nc3ccc(-c4nc5ccccc5[nH]4)cc3)nc(N3CCOCC3)n2)cc1 | -59 | 104 | -78 | -62 | 1250 | 2740 | 1260 | 2750 | -73 | -50.4 | -82 | 94 | -76 | 100 | 107 | 109 | 1340 | 2900 | 1350 | 2880 | CC50 (ACHN [3]; [24]): 6040 nM; CC50 (ACHN [3]; [25]): 6030 nM; CC50 (M14; [24]): 6300 nM; CC50 (M14; [25]): 6310 nM; growth at 0.1 µM [12]: 92%; growth at 0.1 µM [13]: 86%; growth at 10 µM (NCI-H226 [14]): -60%; growth at 10 µM [15]: -78%; growth at 10 µM (ACHN [16]): -82%; growth at 0.1 µM (U-251): 110%; growth at 10 µM (T47D [17]): -56%; growth at 0.1 µM (HT-29): 108%; growth at 100 µM (T47D [18]): -56%; growth at 10 µM [19]: -30.3%; growth at 10 µM [20]: 0.63%; growth at 1 µM (SK-MEL-2 [21]): 106%; growth at 1 µM (Malme-3M): 103%; growth at 100 µM (SK-MEL-2 [22]): -83%; growth at 10 µM (SR): 8.94%; growth at 1 µM (ACHN [23]): 64%
Fc1ccc(-c2nc(Nc3ccc(-c4nc5ccccc5[nH]4)cc3)nc(N3CCOCC3)n2)cc1 | -50 | 101 | -4 | 9 | 2550 | > 100000 | 2570 | > 100000 | -5 | 39.2 | -6 | 91 | -35 | 100 | 100 | 93 | 1940 | 4030 | 1950 | 4070 | CC50 (ACHN [3]; [24]): > 100000 nM; CC50 (ACHN [3]; [25]): > 100000 nM; CC50 (M14; [24]): 8370 nM; CC50 (M14; [25]): 8320 nM; growth at 0.1 µM [12]: 98%; growth at 0.1 µM [13]: 97%; growth at 10 µM (NCI-H226 [14]): -8%; growth at 10 µM [15]: -30%; growth at 10 µM (ACHN [16]): 3%; growth at 0.1 µM (U-251): 102%; growth at 10 µM (T47D [17]): -50%; growth at 0.1 µM (HT-29): 96%; growth at 100 µM (T47D [18]): -44%; growth at 10 µM [19]: 19.6%; growth at 10 µM [20]: 66.3%; growth at 1 µM (SK-MEL-2 [21]): 99%; growth at 1 µM (Malme-3M): 104%; growth at 100 µM (SK-MEL-2 [22]): -50%; growth at 10 µM (SR): 6.01%; growth at 1 µM (ACHN [23]): 82%
Clc1ccc(-c2nc(Nc3ccc(-c4nc5ccccc5[nH]4)cc3)nc(N3CCOCC3)n2)cc1 | -25 | 102 | -24 | -22 | 1050 | 2380 | 1050 | 2400 | -79 | -73.8 | -45 | 94 | -85 | 100 | 101 | 92 | 370 | 1480 | 372 | 1480 | growth at 0.1 µM [12]: 91%; growth at 0.1 µM [13]: 93%; growth at 10 µM (NCI-H226 [14]): -55%; growth at 10 µM [15]: -86%; growth at 10 µM (ACHN [16]): -87%; growth at 0.1 µM (U-251): 103%; growth at 10 µM (T47D [17]): -62%; growth at 0.1 µM (HT-29): 99%; growth at 100 µM (T47D [18]): -32%; growth at 10 µM [19]: -89.9%; growth at 10 µM [20]: -74.7%; growth at 1 µM (SK-MEL-2 [21]): 97%; growth at 1 µM (Malme-3M): 111%; growth at 100 µM (SK-MEL-2 [22]): -40%; growth at 10 µM (SR): -83.3%; growth at 1 µM (ACHN [23]): 53%
c1ccc2[nH]c(-c3ccc(Nc4nc(N5CCCCC5)nc(N5CCOCC5)n4)cc3)nc2c1 | -36 | 93 | -11 | 10 | 3140 | > 100000 | 3160 | > 100000 | 16 | 45.7 | -19 | 96 | -43 | 97 | 84 | 94 | 2050 | 4720 | 2040 | 4680 | CC50 (ACHN [3]; [24]): > 100000 nM; CC50 (ACHN [3]; [25]): > 100000 nM; CC50 (M14; [24]): 15600 nM; CC50 (M14; [25]): 15500 nM; growth at 0.1 µM [12]: 92%; growth at 0.1 µM [13]: 86%; growth at 10 µM (NCI-H226 [14]): 12%; growth at 10 µM [15]: -35%; growth at 10 µM (ACHN [16]): 9%; growth at 0.1 µM (U-251): 97%; growth at 10 µM (T47D [17]): -46%; growth at 0.1 µM (HT-29): 105%; growth at 100 µM (T47D [18]): -43%; growth at 10 µM [19]: 22.5%; growth at 10 µM [20]: 73.9%; growth at 1 µM (SK-MEL-2 [21]): 101%; growth at 1 µM (Malme-3M): 98%; growth at 100 µM (SK-MEL-2 [22]): -68%; growth at 10 µM (SR): 9.79%; growth at 1 µM (ACHN [23]): 90%

Source: ChEMBL document CHEMBL3808334, “Synthesis and in vitro evaluation of novel triazine analogues as anticancer agents and their interaction studies with bovine serum albumin” (Eur J Med Chem, 2016)
